# From ChEMBL document CHEMBL1128272, “Stereoselective LSD-like activity in a series of d-lysergic acid amides of (R)- and (S)-2-aminoalkanes” (J Med Chem, 1995)
# Active and inactive are the calls of the source. The rule behind the calls is not given here.
# Key:
# Rattus norvegicus [1] = assay: Compound was tested for its effect on animals. Value reported as number of rats disrupted in trained rats at a dose of 186 (nmol/kg); format: functional
# Procedure, shortened: (§1)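 Two-lever drug discrimination in food-restricted rats (~80% free-feeding weight) trained on FR 50 to tell saline from LSD tartrate (186 nmol/kg, 0.08 mg/kg ip, 30 min pre-session). Test drugs were given ip in saline, 1 mL/kg. Test sessions ran under extinction, ending at 50 presses on either lever. Testing required 85% training accuracy. Counts of rats tested and disrupted were recorded, plus the percentage selecting the drug lever.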
# Rattus norvegicus [2] = assay: Effective dose in trained rats was determined at a dose of 186 (nmol/kg); format: functional
# Rattus norvegicus [3] = assay: Percentage of animals selecting drug lever in trained rats at a dose 186 (nmol/kg); format: functional; procedure, shortened: as §1
# Rattus norvegicus [4] = assay: Potency in trained rats was determined with relative to reference compound […] at a dose of 186 (nmol/kg); format: functional
# Rattus norvegicus [5] = assay: Percentage of animals selecting drug lever in trained rats at a dose 213 (nmol/kg); format: functional; procedure, shortened: as §1
# Rattus norvegicus [6] = assay: Compound was tested for its effect on animals. Value reported as number of rats disrupted in trained rats at a dose of 639 (nmol/kg); format: functional; procedure, shortened: as §1
# Rattus norvegicus [7] = assay: Percentage of animals selecting drug lever in trained rats at a dose 639 (nmol/kg); format: functional
# Procedure, shortened: (§2)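 Drug-naive rats held at about 80% of free-feeding weight were trained on a two-lever FR50 food schedule to tell ip LSD tartrate (186 nmol/kg, 0.08 mg/kg) from saline, given 30 min before sessions. Test drugs were given ip in saline (1 mL/kg). Tests ran under extinction and ended at 50 presses on either lever. Rats had to hold 85% correct on training days. Read-out was % selecting the drug lever per dose.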
# Rattus norvegicus [8] = assay: Compound was tested for its effect on animals. Value reported as number of rats disrupted in trained rats at a dose of 213 (nmol/kg); format: functional; procedure, shortened: as §1
# [9] = biological target: T1, 5-hydroxytryptamine receptor 1A (Rattus norvegicus, UniProt P19327); assay: Binding affinity was measured against 5-hydroxytryptamine 1A receptor by displacement of [3H]8-OH-DPAT by lysergic acid amides
# T1 sequence (P19327 whole entry): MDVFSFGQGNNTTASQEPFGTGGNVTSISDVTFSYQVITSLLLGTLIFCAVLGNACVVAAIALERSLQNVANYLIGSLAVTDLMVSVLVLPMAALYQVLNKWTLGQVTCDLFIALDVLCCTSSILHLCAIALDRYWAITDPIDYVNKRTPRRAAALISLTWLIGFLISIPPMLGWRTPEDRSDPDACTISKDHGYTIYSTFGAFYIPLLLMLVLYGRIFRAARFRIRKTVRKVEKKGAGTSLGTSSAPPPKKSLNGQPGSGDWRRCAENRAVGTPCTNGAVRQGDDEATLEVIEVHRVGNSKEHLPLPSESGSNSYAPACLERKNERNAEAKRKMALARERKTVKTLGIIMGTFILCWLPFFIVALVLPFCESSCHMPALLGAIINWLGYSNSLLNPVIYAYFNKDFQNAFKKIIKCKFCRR
# Procedure, shortened: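 Rat hippocampal membranes from pooled male Sprague-Dawley rats, preincubated at 37 °C, in 50 mM Tris HCl (pH 7.4) with 0.5 mM Na2EDTA, 0.1% ascorbate and 10 μM pargyline. Competition against 0.75 nM [3H]-8-OH-DPAT for 10 min at 37 °C, then GF/C filtration and scintillation counting. Triplicates. Three to four experiments combined, analysed with EBDA/LIGAND.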
# Rattus norvegicus [10] = assay: Compound was tested for its effect on animals. Value reported as number of rats disrupted in trained rats at a dose of 426 (nmol/kg); format: functional; procedure, shortened: as §1
# Rattus norvegicus [11] = assay: Percentage of animals selecting drug lever in trained rats at a dose 426 (nmol/kg); format: functional; procedure, shortened: as §1
# [12] = biological target: 5-hydroxytryptamine receptor 2A (Rattus norvegicus, UniProt P14842); assay: Binding affinity was measured against 5-hydroxytryptamine 2A receptor by displacement of [3H]- ketanserin by lysergic acid amides
# Procedure, shortened: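 Rat frontal cortex membranes from pooled male Sprague-Dawley rats, preincubated at 37 °C, in 50 mM Tris HCl (pH 7.4) with 0.5 mM Na2EDTA, 0.1% ascorbate, 10 μM pargyline and 5.7 mM CaCl2. Triplicates. Three to four experiments combined.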
# Rattus norvegicus [13] = assay: Effective dose in trained rats was determined at a dose of 213 (nmol/kg); format: functional, organism-based
# Rattus norvegicus [14] = assay: Percentage of animals selecting drug lever in trained rats at a dose 500 (nmol/kg); format: functional; procedure, shortened: as §2
# Rattus norvegicus [15] = assay: Potency in trained rats was determined with relative to reference compound […] at a dose of 63 (nmol/kg); format: functional
# Rattus norvegicus [16] = assay: Compound was tested for its effect on animals. Value reported as number of rats disrupted in trained rats at a dose of 125 (nmol/kg); format: functional; procedure, shortened: as §1
# Rattus norvegicus [17] = assay: Effective dose in trained rats was determined at a dose of 63 (nmol/kg) Value in parentheses are with 95% confidence intervals; format: functional
# Rattus norvegicus [18] = assay: Compound was tested for its effect on animals. Value reported as number of rats disrupted in trained rats at a dose of 250 (nmol/kg); format: functional; procedure, shortened: as §1
# Rattus norvegicus [19] = assay: Percentage of animals selecting drug lever in trained rats at a dose 63 (nmol/kg); format: functional; procedure, shortened: as §2
# Rattus norvegicus [20] = assay: Compound was tested for its effect on animals. Value reported as number of rats disrupted in trained rats at a dose of 500 (nmol/kg); format: functional; procedure, shortened: as §1
# Rattus norvegicus [21] = assay: Percentage of animals selecting drug lever in trained rats at a dose 125 (nmol/kg); format: functional; procedure, shortened: as §1
# Rattus norvegicus [22] = assay: Percentage of animals selecting drug lever in trained rats at a dose 250 (nmol/kg); format: functional; procedure, shortened: as §1
# Rattus norvegicus [23] = assay: Compound was tested for its effect on animals. Value reported as number of rats disrupted in trained rats at a dose of 63 (nmol/kg); format: functional; procedure, shortened: as §1
# 5-hydroxytryptamine receptor 2A, sequence (P14842 whole entry): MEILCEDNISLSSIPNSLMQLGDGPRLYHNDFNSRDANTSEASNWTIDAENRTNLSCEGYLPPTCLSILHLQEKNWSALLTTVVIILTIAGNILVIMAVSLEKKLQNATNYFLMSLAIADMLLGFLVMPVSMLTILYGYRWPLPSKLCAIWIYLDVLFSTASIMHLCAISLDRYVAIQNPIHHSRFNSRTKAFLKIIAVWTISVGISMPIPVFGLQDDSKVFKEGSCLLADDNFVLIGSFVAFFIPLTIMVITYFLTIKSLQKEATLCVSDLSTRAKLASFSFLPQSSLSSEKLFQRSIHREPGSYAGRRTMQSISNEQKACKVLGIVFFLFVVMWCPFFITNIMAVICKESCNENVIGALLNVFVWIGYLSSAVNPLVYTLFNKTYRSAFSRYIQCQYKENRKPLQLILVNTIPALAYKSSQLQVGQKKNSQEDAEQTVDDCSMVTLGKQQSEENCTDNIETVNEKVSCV
structure (smiles),measurement,setting,value
CCN(CC)C(=O)[C@@H]1C=C2c3cccc4[nH]cc(c34)C[C@H]2N(C)C1 [LYSERGIDE],D,Rattus norvegicus [1],0%
same,ED50,Rattus norvegicus [2],0.048 µmol/kg
same,SDL,Rattus norvegicus [3],100%
same,Potency,Rattus norvegicus [4],1
CCCCC(C)NC(=O)[C@@H]1C=C2c3cccc4[nH]cc(c34)C[C@H]2N(C)C1 (some centres undefined),SDL,Rattus norvegicus [5],29%
same,D,Rattus norvegicus [6],12.5%
same,SDL,Rattus norvegicus [7],0%
same,D,Rattus norvegicus [8],30%
same,Ki,[9],0.0049 µM
same,D,Rattus norvegicus [10],30%
same,SDL,Rattus norvegicus [11],0%
same,Ki,[12],0.055 µM
same,ED50,Rattus norvegicus [13],inactive
CCC(CC)NC(=O)[C@@H]1C=C2c3cccc4[nH]cc(c34)C[C@H]2N(C)C1,SDL,Rattus norvegicus [14],92%
same,Potency,Rattus norvegicus [15],0.92
same,D,Rattus norvegicus [16],0%
same,ED50,Rattus norvegicus [17],0.052 µmol/kg
same,D,Rattus norvegicus [18],0%
same,SDL,Rattus norvegicus [19],58%
same,D,Rattus norvegicus [20],14%
same,Ki,[9],0.0021 µM
same,Ki,[12],0.008 µM
same,SDL,Rattus norvegicus [21],67%
same,SDL,Rattus norvegicus [22],85%
same,D,Rattus norvegicus [23],0%
CCCCCC(C)NC(=O)[C@@H]1C=C2c3cccc4[nH]cc(c34)C[C@H]2N(C)C1 (some centres undefined),Ki,[9],0.014 µM
same,Ki,[12],0.357 µM
CCCCC[C@@H](C)NC(=O)[C@@H]1C=C2c3cccc4[nH]cc(c34)C[C@H]2N(C)C1,Ki,[9],0.0033 µM
same,Ki,[12],0.08 µM
